MT stabilizer: microtubule stabilizers in HeLa cells, primary screen, imaging, high-content imaging. 200,000 compounds, 0.83% hits. HeLa tubulin immunostaining HCS, 24 h; share of cells brighter than vehicle mean+2SD. AID 2205, 2009. % tubulin-high responders, % at 10 µM;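 active = plate Z-score above 3 for both tubulin-high and condensed-nucleus cell shares, with cell loss under 80%, at 10 µM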;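 also: anti alpha tubulin signal scored within the nucleus-defined area of each cell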
APP transl inh: inhibitors of APP translation via 5'UTR reporter, primary screen, APP 5'UTR luciferase, SH-SY5Y cells | SH-SY5Y APP 5'UTR-luciferase reporter, luminescence | inhibition, % at 2 µM | 190,000 compounds, 0.82% hits;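 active = inhibition above a set limit, derived from the sample mean plus 3 SD, cut at about 45% in these data; inconclusive = one replicate passes the limit while the other fails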
IEC-6 tox: cytotoxicity in IEC-6 intestinal epithelial cells, primary screen, cytotoxicity control for KLF5 inhibitor project, cell-based, luminescence; IEC-6 cytotoxicity, luminescence viability; inhibition, % at 5 µM; 290,000 compounds, 0.78% hits; AID 1825, 2009; in the data active = inhibition above about 22%;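 also: 0% = plate median of test compound wells and 100% = cytotoxic reference compound wells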
bCat nuc transl: modulators of beta-catenin nuclear translocation, primary screen, imaging, HeLa cells, immunofluorescence, high-content; nuclear translocation activity, % at 5 µM; 190,000 compounds, 0.3% hits; AID 1665, 2009;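 active = nuclear translocation activity above 50% at 5 µM, with a well cell count of 50 or more; inconclusive = wells under 50 cells across six images, flagged as toxic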;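 also: per-cell ratio of nuclear to cytoplasmic median beta-catenin stain intensity; plate controls were DMSO negative control for no effect and GSK-3 inhibitor IX positive control for full effect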
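Test system: human HeLa cells, native beta-catenin. Compound dosing: 5 µM primary single dose, 0.1% DMSO, 0.02–20 µM confirmation series. Incubation: compound exposure 24 h at 37°C. Detection: beta-catenin immunostaining with DAPI counterstain, 20x imaging, 6 fields/well. Read-out basis: Nuclear/cytoplasmic beta-catenin signal ratio, % activation.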
BaF3 parental: parental Ba/F3 cell viability inhibition, counter-screen for JAK2V617F inhibitor project, murine pro-B, CellTiter-Glo luminescence; CellTiter-Glo ATP luminescence; inhibition, % at 5.6 µM; AID 1486, 2009; 220,000 compounds, 1.1% hits;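 active = inhibition above a per-campaign cutoff, the mean inhibition of all tested compounds plus 3 SD, cut at about 27% in these data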;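 also: 0% = DMSO wells and 100% = JAK Inhibitor I control wells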
Ba/F3 V617F tox: reduced viability of JAK2V617F-dependent Ba/F3 cells, primary screen, JAK2V617F inhibitor project, cell-based, Ba/F3 EpoR-JAK2V617F, luminescence; ATP luminescence; inhibition, % at 5.6 µM; 220,000 compounds, 1.1% hits; AID 1446, 2008;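 active = inhibition above the campaign mean plus 3 SD over all tested compounds, cut at about 24% in these data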;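 also: cytokine-independent growth of Ba/F3 cells driven by EpoR plus mutant JAK2; 0% = DMSO-treated cells and 100% = JAK inhibitor I control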
BaF3 tox 2: parental Ba/F3 cell viability inhibition, counter-screen for JAK2V617F inhibitor project, murine pro-B, CellTiter-Glo luminescence | shares compounds with Ba/F3 V617F tox | cells kept alive by added IL-3 | inhibition, % at 5.6 µM | 580 compounds, 31% hits | AID 1520, 2009;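 active = cell growth inhibition above the hit limit set in the earlier mutant JAK2 cell screen, cut at about 27% in these data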;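 also: plate controls were DMSO-treated cells for no effect and JAK Inhibitor I control wells for full effect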
JAK2V617F confrm: viability loss in Ba/F3 EpoR-JAK2V617F cells, confirmation, JAK2V617F inhibitor project, cell-based, luminescence, triplicate; shares compounds with Ba/F3 V617F tox; CellTiter-Glo luminescence; inhibition, % at 5.6 µM; 580 compounds, 66% hits; AID 1521, 2009;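 active = mean inhibition above the hit cutoff derived in the earlier primary screen, cut at about 25% in these data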;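 also: 0% = DMSO-treated cells and 100% = JAK inhibitor I control wells; higher means lower luminescence from reduced cell ATP and viability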
Numbers without * were called inactive; u = inconclusive; x = not tested or not shown. This is a sample that favours compounds with a hit; in the whole collection about 2.2% have one here.

SMILES	MT stabilizer	APP transl inh	IEC-6 tox	bCat nuc transl	BaF3 parental	Ba/F3 V617F tox	BaF3 tox 2	JAK2V617F confrm
Cc1nc2cc(-c3ccccc3)sc2c(=O)n1N	4.0	26.2	15.5	1.4	24.1	25.4*	48.3*	36.7*
O=C(Nc1c(C(=O)N2CCN(c3ccccn3)CC2)oc2ccccc12)c1cccc([N+](=O)[O-])c1	x	x	-4.1	x	x	x	x	x
Cc1cc(NC(=O)c2sccc2C)n(-c2nc3ccccc3[nH]2)n1	4.8	8.5	-9.5	0.3	3.3	84.5*	-5.5	-3.5
CN(C)S(=O)(=O)c1ccc(-c2csc(N/N=C/c3ccc(O)cc3)n2)cc1	x	x	1.6	1.4	13.0	44.7*	49.1*	94.2*
O=C(O[C@@H]1OC2COC(=O)c3cc(O)c(O)c(O)c3-c3c(cc(O)c(O)c3O)C(=O)O[C@@H]([C@H]1O)[C@@H]2O)c1cc(O)c(O)c(O)c1	1.7	12.1	7.1	1.9	9.4	47.9*	-2.8	-6.8
O=C(COC(=O)c1ccccc1Nc1ccc(SC(F)F)cc1)NC1CC1	2.4	-20.1	8.7	1.2	9.3	-1.5	x	x
Cc1[nH]c2c(ccc3cccnc32)c1C	x	x	-1.2	-1.6	-1.3	-6.0	x	x
CNC(=O)COc1ccc(S(=O)(=O)Nc2ccc(C)cc2)cc1	x	x	-1.2	-0.3	-2.2	-0.3	x	x
O=C(CCNC(=O)c1ccccc1)NCCc1ccc(Cl)cc1	x	x	0.7	x	x	x	x	x
CCn1c(SCc2c(F)cccc2Cl)nnc1-c1ccco1	2.0	-1.8	4.2	x	-0.8	27.2*	-2.0	3.6
CC12CN(C(=O)c3ccc(Cl)cc3)C3(C#N)CC1CCC23C (centres undefined)	1.0	7.8	1.3	x	7.5	-0.2	x	x
Cc1cc(OCC(=O)NNC(=S)NC(=O)c2ccc(Br)o2)ccc1Cl	x	x	0.4	x	x	x	x	x
CCOc1cc(C#N)c(NC(=O)c2ccco2)cc1OCC	39.6*	-12.2	21.3	8.5	15.0	39.1*	17.4	23.6*
CCOc1ccccc1N1CCN(Cc2cccc(OC)c2O)CC1	2.9	6.2	-1.2	x	4.0	40.1*	-5.5	3.7
O=C(CSc1ccc(-c2ccccc2)nn1)Nc1ccc2c(c1)OCCO2	2.6	-15.7	8.2	-1.1	8.0	46.4*	-3.8	-13.6
CCOC(=O)N1CCN(C2CCCN(C(=O)c3cccc(Cl)c3)C2)CC1 (centres undefined)	x	x	0.0	x	x	x	x	x
O=S(=O)(CCSc1nc2ccccc2s1)c1nc2ccccc2s1	10.9*	30.1	4.2	2.6	-1.8	40.4*	35.6*	99.9*
Cc1cccc(CS(=O)(=O)c2nnc([C@H](Cc3ccccc3)NC(=O)OC(C)(C)C)o2)c1	0.5	72.2*	19.3	x	0.9	43.9*	11.6	82.2*
O=C(N/N=C/c1ccc([N+](=O)[O-])o1)c1cc(-c2ccncc2)nc2ccccc12	20.4	-0.1	-5.4	-0.2	3.6	-1.1	x	x
Cc1ccc(NC(=O)C(=Cc2ccc(C(=O)O)cc2)C(=O)Nc2ccc(C)cc2C)c(C)c1	x	x	-7.5	3.5	0.8	35.6*	6.2	61.1*
CCCn1nnnc1NCc1ccc(C(C)C)cc1	x	x	12.4	x	x	x	x	x
Cc1ccc(C(=O)N2CCN3C(=O)c4ccccc4C23c2ccc(Cl)cc2)cc1 (centres undefined)	4.4	-1.5	16.9	0.1	21.9	28.1*	16.0	36.4*
Cc1ccc(Nc2nc(-c3ccc(O)c(O)c3)cs2)nc1	1.7	5.9	-2.6	20.0	16.8	92.1*	95.5*	98.5*
CCOn1c(-n2nc(C)cc2C)nc2ccccc2c1=O	2.3	3.9	-1.4	-4.7	-0.2	-4.1	x	x
COc1ccc(N2CCc3c(C)nc4c(OC)cc(OC)cc4c32)c(OC)c1	1.4	-4.5	1.2	x	6.9	48.0*	5.7	64.3*
SMILES	MT stabilizer	APP transl inh	IEC-6 tox	bCat nuc transl	BaF3 parental	Ba/F3 V617F tox	BaF3 tox 2	JAK2V617F confrm
CCOc1ccc(C(=O)OCn2nnc3ccccc3c2=O)cc1OC	2.3	2.8	-6.6	3.6	4.9	0.4	x	x
O=C(CCl)NC(=O)NC12CC3CC(CC(C3)C1)C2	2.7	-5.6	-3.5	0.8	-11.0	43.1*	6.7	93.1*
CCOC(=O)C(=NC1CCCCC1)NNc1cccc(C(F)(F)F)c1	3.0	-6.7	7.6	-0.8	1.7	36.4*	-0.3	2.5
Nc1ccc(C(=O)OCC(=O)N2c3ccccc3Sc3ccccc32)cc1[N+](=O)[O-]	3.3	-18.2	-2.4	-0.9	1.8	-1.6	x	x
CC#CC[N+](C)(C)CC(=O)c1ccccc1	x	x	-1.7	-0.2	0.3	-0.4	x	x
Cc1ccc(N/C(=C\C(=O)c2ccccc2)C(=O)O)cc1	0.9	-60.0	12.8	0.1	8.7	40.2*	-2.5	-1.5
CCN(CC)S(=O)(=O)c1cccc(C(=O)N[C@H](C(=O)Nc2nc3ccc(F)cc3s2)C(C)C)c1	4.0	-17.0	8.4	-3.1	0.6	66.0*	-0.7	13.5
CCN(CC)c1ccc(/C=N/Nc2nc3ccccc3[nH]2)cc1	4.7	11.6	41.1*	-0.1	-2.0	49.8*	4.8	64.3*
O=C(Nc1cccc(Cl)c1N1CCOCC1)c1ccc([N+](=O)[O-])o1	x	x	-8.2	2.7	-4.6	-2.9	x	x
COc1ccc(/C=N/NC(=O)CCn2cnc(-c3ccccc3)c2-c2ccccc2)cc1	13.7	89.2*	39.7*	60.1*	11.0	46.9*	62.3*	94.0*
Cc1nn(Cc2c(F)c(F)c(F)c(F)c2F)c(C)c1NC(=O)c1nn(C)c(C)c1Br	x	x	6.4	x	x	x	x	x
O=C(CCl)N=c1sccn1Cc1ccccc1Cl	x	x	100.0*	41.7	11.3	98.7*	10.1	99.4*
COc1cccc(/C=N/NC(=O)c2cc3c(OC)cccc3[nH]2)c1OC	8.5	1.6	-1.1	-1.6	5.7	1.5	x	x
COc1cccc(/C=N/Nc2ncnc3scc(-c4ccccc4)c23)c1O	8.3	89.4*	-1.1	-4.7	26.3	40.6*	92.4*	97.7*
CC(=O)Nc1ccc(S(=O)(=O)N(C)c2ccccc2)cc1	3.3	-11.4	-0.4	3.2	-0.9	-1.4	x	x
COc1ccc(CCN(Cc2cc3ccc(C)cc3n3nnnc23)C(C)=O)cc1OC	2.5	23.2	4.1	-0.5	11.7	1.9	x	x
COc1ccc(CNC(=O)C2CC(c3ccc(F)cc3)=NO2)cc1 (centres undefined)	1.4	1.6	3.3	0.8	1.3	-4.9	x	x
